This passage reports Ki results from ChEMBL document CHEMBL1124565, “Synthesis and receptor affinities of some conformationally restricted analogues of the dopamine D1 selective ligand (5R)-8-chloro-2,3,4,5-tetrahydro-3-methyl-5-phenyl- 1H-3-benzazepin-7-ol” (J Med Chem, 1989).

Assay [1] has as its target T1, D(1A) dopamine receptor (Rattus norvegicus, UniProt P18901). Put plainly: Inhibition of [3H]SCH-23390 binding to rat striatal homogenate dopamine receptor D1. A digest of the protocol:
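Pooled striatal membranes from male Sprague-Dawley rats (150-250 g), washed twice by homogenization/centrifugation (20000g, 10 min) in 50 mM Tris-HCl pH 7.4, final buffer adding 120 mM NaCl, 5 mM CaCl2, 1 mM MgCl2. Test agents at various concentrations compete with [3H]SCH 23390; triplicate, 37 °C for 20 min, rapid GF/B filtration, liquid scintillation counting.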

The target of assay [2] is T2, D(2) dopamine receptor (Rattus norvegicus, UniProt P61169). Put plainly: Displacement of [3H]spiperone from rat striatal homogenate dopamine receptor D2. The essentials:
(§1)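 Striatum from male Sprague-Dawley rats (150-250 g), homogenized in ice-cold 50 mM Tris-HCl pH 7.4, centrifuged 20000g 10 min twice, resuspended in Tris buffer with 120 mM NaCl, 5 mM CaCl2, 1 mM MgCl2. Competition against [3H]spiperone (final approximately 0.3 nM), triplicate tubes, 37 °C 20 min, vacuum filtration over GF/B with ice-cold buffer rinses, scintillation counting.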
(In general: Displacement assays read how much labelled ligand stays bound in the presence of the test substance.)

Assay [3] has as its target T1, D(1A) dopamine receptor. Put plainly: In vitro affinity of compound towards dopamine (D1) receptor was determined by measuring their ability to displace [3H]SCH-23,390 from rat striatal homogenates.
For assay [4], the target named is T2, D(2) dopamine receptor. Put plainly: In vitro affinity of compound towards Dopamine receptor D2 was determined by measuring their ability to displace [3H]spiperone from rat striatal homogenates. A digest of the protocol: as §1

T2 sequence (P61169 whole entry): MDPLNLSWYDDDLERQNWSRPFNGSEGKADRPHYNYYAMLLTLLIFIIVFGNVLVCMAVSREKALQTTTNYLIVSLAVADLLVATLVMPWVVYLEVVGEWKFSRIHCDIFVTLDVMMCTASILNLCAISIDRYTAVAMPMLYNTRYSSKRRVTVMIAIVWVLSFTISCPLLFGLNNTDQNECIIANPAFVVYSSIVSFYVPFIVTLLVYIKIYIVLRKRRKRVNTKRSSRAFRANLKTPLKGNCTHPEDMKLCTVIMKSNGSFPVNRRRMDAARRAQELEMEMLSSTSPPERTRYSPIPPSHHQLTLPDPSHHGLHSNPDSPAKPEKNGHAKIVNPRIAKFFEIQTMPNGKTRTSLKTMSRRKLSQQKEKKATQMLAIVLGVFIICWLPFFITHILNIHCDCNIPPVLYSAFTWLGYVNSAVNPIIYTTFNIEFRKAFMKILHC
T1 sequence (P18901 whole entry): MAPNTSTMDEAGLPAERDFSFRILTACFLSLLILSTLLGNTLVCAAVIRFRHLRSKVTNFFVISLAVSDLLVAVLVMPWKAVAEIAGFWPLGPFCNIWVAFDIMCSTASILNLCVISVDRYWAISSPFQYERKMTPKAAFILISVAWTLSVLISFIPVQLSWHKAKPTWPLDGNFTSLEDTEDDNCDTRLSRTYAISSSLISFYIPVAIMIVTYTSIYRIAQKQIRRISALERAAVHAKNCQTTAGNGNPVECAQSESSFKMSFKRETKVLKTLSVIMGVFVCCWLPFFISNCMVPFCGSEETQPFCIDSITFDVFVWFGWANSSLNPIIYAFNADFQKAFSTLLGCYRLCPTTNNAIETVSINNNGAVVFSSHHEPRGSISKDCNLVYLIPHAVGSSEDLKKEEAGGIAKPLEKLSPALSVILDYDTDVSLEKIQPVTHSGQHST

In the case of `CN1CCc2cc(Cl)c(O)cc2[C@H]2c3ccccc3CC[C@@H]21` [ECOPIPAM], the affinity at D(1A) dopamine receptor [1], expressed as Ki, was 1.9 nM. That is a single-digit nanomolar value.
Take `Cc1cc2c(cc1O)[C@H]1c3ccccc3CC[C@@H]1N(C)CC2`: the inhibition constant Ki (usually the dissociation constant of the complex between target and ligand, obtained from inhibition or displacement) at D(1A) dopamine receptor [1] was found to be 7.1 nM; at D(2) dopamine receptor [2], 1510 nM.
For `CN1CCc2cc(O)c(O)cc2[C@@H]2c3ccccc3CC[C@@H]21`, the Ki is 1730 nM at D(1A) dopamine receptor [3] and above 100000 nM on D(2) dopamine receptor [4].
On D(1A) dopamine receptor [1], `CN1CCc2cc(Cl)c(O)cc2[C@H]2c3ccccc3CC[C@H]21` came in with a Ki of 898 nM.
As to `CN1CCc2ccc(O)cc2[C@H]2c3ccccc3CC[C@@H]21`, the results for the Ki on D(1A) dopamine receptor [1] and at D(2) dopamine receptor [2] were 72.6 nM and 7870 nM, respectively.
In the same order, the values of `COc1cc2c(cc1O)[C@@H]1c3ccccc3CC[C@@H]1N(C)CC2` are 4200 nM and above 100000 nM.
Molecule `CN1CCc2cc(Cl)c(O)cc2[C@@H]2c3ccccc3CC[C@H]21` registered an inhibition constant Ki at D(1A) dopamine receptor [1] of 531 nM.
Turning to `COc1cc2c(cc1O)CCN(C)[C@H]1CCc3ccccc3[C@H]21`, the figures for the Ki on D(1A) dopamine receptor [1] and on D(2) dopamine receptor [2] were 1660 nM and 6400 nM, respectively.
In the same order, the values of `COc1cc2c(cc1O)[C@H]1c3ccccc3CC[C@@H]1N(C)CC2` are 23.6 nM and 2480 nM.
On to `CN1CCc2cc(O)c(O)cc2[C@H]2c3ccccc3CC[C@@H]21`, for which the inhibition constant Ki at D(1A) dopamine receptor [3] came out at 68 nM; on D(2) dopamine receptor [4] it was 2410 nM.
`CN1CCc2cc(Cl)c(O)cc2[C@@H]2c3ccccc3CC[C@@H]21`: the Ki at D(1A) dopamine receptor [1] was found to be 513 nM.
On the same count and under the same terms, the figure for `CN1CCc2cc(Cl)c(O)cc2C2c3ccccc3CCC21` (trans isomer) is 3.3 nM; for `CN1CCc2cc(Cl)c(O)cc2[C@@H]2c3ccccc3CC[C@@H]21` (relative stereo) it is 474 nM.
`COc1cc2c(cc1O)CCN(C)[C@H]1CCc3ccccc3[C@@H]21`: the Ki on D(1A) dopamine receptor [1] was 24400 nM; on D(2) dopamine receptor [2], above 100000 nM.
